In publication PMC7424737 (ACS Omega, 2020):
In brackets after ≈: the same amount, converted by molar mass.

Legend:
TMV [1] = assay: Anti-TMV curative activity in vivo, half-leaf method; set-up: species or system tobacco mosaic virus; conditions: against TMV in vivo at 500 mg/L (500 μg/mL); average of three replicates ± SD
Outline: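 Five-leaf-stage tobacco plants were dusted with emery and rub-inoculated with TMV. After 0.5 h the emery was rinsed off with water and the leaves left to dry. Test compound solution went on the left half-leaf and blank solution on the right. Lesions were counted per half 3–4 days later, and inhibition (%) was calculated from treated versus blank counts. Three repeats; ribavirin positive control.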

[2] = biological target: T1, TMV-coat protein (TMV-CP) (Tobacco mosaic virus, UniProt P69687); assay: Microscale thermophoresis; assay type: binding
T1 sequence (P69687 2-159 limits assumed): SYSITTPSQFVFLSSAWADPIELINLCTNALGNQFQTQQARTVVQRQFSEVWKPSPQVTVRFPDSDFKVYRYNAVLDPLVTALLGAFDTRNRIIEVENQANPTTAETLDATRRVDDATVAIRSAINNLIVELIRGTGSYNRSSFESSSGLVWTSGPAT
Outline: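 Test compound binding to TMV coat protein was measured by microscale thermophoresis to give a dissociation constant (Kd). Ningnanmycin and ribavirin served as positive controls. Each test was repeated three times.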

TMV [3] = assay: Anti-TMV inactivation; assay type: in vivo; conditions: Tobacco mosaic virus, read-out: EC50 of inactivation effect activity
Outline: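 TMV was mixed with test compound for 0.5 h. The mixture was rubbed onto the right half-leaf of tobacco plants, and the left half received the same virus dose alone. Lesions were counted 3–4 days later. Inhibition (%) was calculated from lesion numbers versus the blank-control half. Three repeats; ribavirin positive control.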

`NC(=O)c1ncn([C@@H]2O[C@H](CO)[C@@H](O)[C@H]2O)n1` [ribavirin] was tested, and the curative effect activity (TMV [1]) was 49.3 ± 7.5%, the Kd [2] was 223 ± 66.2 µM and the EC50 (TMV [3]) was 138 ± 4.2 µg/mL (≈ 566 µM).
